ChEMBL document CHEMBL1129261, “De novo antimicrobial peptides with low mammalian cell toxicity” (1996)
Converted amounts (≈) assume the structure as drawn.

Assays:
[1] = organism: Mus musculus; experiment: (§1) Compound was tested for sublethal concentrations in 3T3 mouse fibroblast lysis.; type: functional
Summary of the method: (§2)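 Mouse 3T3 fibroblast monolayers, 1 day old (about 1 × 10^4 cells/well), in MEM. Peptide applied as 2-fold serial dilutions in MEM, 30 min at 37 °C alongside untreated controls. Cells then stained with 0.2% trypan blue and viewed by light microscopy. Sublethal dose is the highest dilution in which only 1-10 adherent cells stay unstained.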

[2] = test system: Pseudomonas aeruginosa; experiment: Compound was evaluated for antibacterial activity against Pseudomonas aeruginosa; type: functional
Summary of the method: (§3)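 Broth microdilution MIC against E. coli ATCC 25922, P. aeruginosa ATCC 27853, S. aureus ATCC 25723. Cultures grown to midlog phase in nutrient broth, standardized to 0.5 McFarland, diluted to 5 × 10^4 cells per well. Equal volume of peptide added, 1:2 serial dilutions giving 256-2 µg/mL in medium. MIC is the lowest concentration with no turbidity […]. Median of three to seven tests.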

[3] = organism: Homo sapiens; experiment: Compound was measured for sublethal concentrations (uM) in Human erythrocytes; type: functional
Summary of the method: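 Human erythrocytes (1 × 10^5 per well) incubated at 37 °C for 30 min with peptide. Peptide was dissolved in serum-free MEM and diluted 2-fold serially. Sublethal concentration is the highest dilution […]. A "greater than" entry means slight hemolysis at the highest concentration tested.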

[4] = test system: Escherichia coli; experiment: Compound was evaluated for antibacterial activity against Escherichia coli; type: functional; summary of the method: as §3
[5] = test system: Staphylococcus aureus; experiment: Compound was evaluated for antibacterial activity against Staphylococcus aureus; type: functional; summary of the method: as §3
[6] = test system: NIH3T3; experiment: as §1; type: functional, cell-based; summary of the method: as §2

Compound: CC(C)C[C@H](NC(=O)[C@H](CCCCN)NC(=O)[C@H](CCCCN)NC(=O)[C@H](C)NC(=O)[C@H](CC(C)C)NC(=O)[C@H](CCCCN)NC(=O)[C@H](C)NC(=O)[C@H](CC(C)C)NC(=O)[C@H](CCCCN)NC(=O)[C@H](CCCCN)NC(=O)[C@H](C)NC(=O)[C@H](CC(C)C)NC(=O)[C@H](CCCCN)NC(=O)[C@H](C)NC(=O)[C@H](CC(C)C)NC(=O)[C@H](CCCCN)NC(=O)[C@H](CCCCN)NC(=O)[C@H](C)NC(=O)[C@H](CC(C)C)NC(=O)[C@@H](N)CCCCN)C(=O)N[C@@H](C)C(=O)O
- Concentration [1]: 11 µM
- MIC [2]: 4 µM (≈ 9.11 µg/mL)
- Concentration [3]: > 250 µM
- MIC [4]: 4 µM (≈ 9.11 µg/mL)
- MIC [5]: 4 µM (≈ 9.11 µg/mL)

Compound: CC(C)C[C@H](NC(=O)[C@H](C)NC(=O)[C@H](CCCCN)NC(=O)[C@H](CC(C)C)NC(=O)[C@H](C)NC(=O)[C@H](CCCCN)NC(=O)[C@H](CCCCN)NC(=O)[C@H](CC(C)C)NC(=O)[C@H](C)NC(=O)[C@H](CCCCN)NC(=O)[C@H](CC(C)C)NC(=O)[C@H](C)NC(=O)[C@H](CCCCN)NC(=O)[C@H](CCCCN)NC(=O)[C@H](CC(C)C)NC(=O)[C@H](C)NC(=O)[C@H](CCCCN)NC(=O)[C@H](CC(C)C)NC(=O)[C@H](C)NC(=O)[C@@H](N)CCCCN)C(=O)N[C@@H](CCCCN)C(=O)O
- MIC [2]: 4 µM (≈ 9.11 µg/mL)
- Concentration [6]: 11 µM
- MIC [4]: 4 µM (≈ 9.11 µg/mL)
- MIC [5]: 8 µM (≈ 18.2 µg/mL)

Compound: CC(C)C[C@H](NC(=O)[C@H](CCCCN)NC(=O)[C@H](C)NC(=O)[C@H](CC(C)C)NC(=O)[C@H](CCCCN)NC(=O)[C@H](CCCCN)NC(=O)[C@H](C)NC(=O)[C@H](CC(C)C)NC(=O)[C@H](CCCCN)NC(=O)[C@H](C)NC(=O)[C@H](CC(C)C)NC(=O)[C@H](CCCCN)NC(=O)[C@H](CCCCN)NC(=O)[C@H](C)NC(=O)[C@H](CC(C)C)NC(=O)[C@H](CCCCN)NC(=O)[C@H](C)NC(=O)[C@H](CC(C)C)NC(=O)[C@@H](N)CCCCN)C(=O)N[C@@H](C)C(=O)N[C@@H](CCCCN)C(=O)O
- Concentration [1]: 9 µM
- MIC [2]: 4 µM (≈ 9.11 µg/mL)
- Concentration [3]: > 520 µM
- MIC [4]: 4 µM (≈ 9.11 µg/mL)
- MIC [5]: 4 µM (≈ 9.11 µg/mL)

Compound: CC(C)C[C@H](NC(=O)[C@H](CCCCN)NC(=O)[C@H](C)NC(=O)[C@H](CC(C)C)NC(=O)[C@H](CCCCN)NC(=O)[C@H](CCCCN)NC(=O)[C@H](C)NC(=O)[C@H](CC(C)C)NC(=O)[C@H](CCCCN)NC(=O)[C@H](C)NC(=O)[C@H](CC(C)C)NC(=O)[C@@H](N)CCCCN)C(=O)N[C@@H](C)C(=O)N[C@@H](CCCCN)C(=O)O
- Concentration [1]: > 517 µM
- MIC [2]: 6 µM (≈ 9.14 µg/mL)
- Concentration [3]: > 750 µM
- MIC [4]: 6 µM (≈ 9.14 µg/mL)
- MIC [5]: 6 µM (≈ 9.14 µg/mL)

Compound: CC[C@H](C)[C@H](NC(=O)CN)C(=O)NCC(=O)N[C@@H](C)C(=O)N[C@H](C(=O)N[C@@H](CC(C)C)C(=O)N[C@@H](CCCCN)C(=O)N[C@H](C(=O)N[C@@H](CC(C)C)C(=O)N[C@H](C(=O)N[C@H](C(=O)NCC(=O)N[C@@H](CC(C)C)C(=O)N1CCC[C@H]1C(=O)N[C@@H](C)C(=O)N[C@@H](CC(C)C)C(=O)N[C@H](C(=O)N[C@@H](CO)C(=O)N[C@@H](Cc1c[nH]c2ccccc12)C(=O)N[C@H](C(=O)N[C@@H](CCCCN)C(=O)N[C@@H](CCCNC(=N)N)C(=O)N[C@@H](CCCCN)C(=O)N[C@@H](CCCNC(=N)N)C(=O)N[C@@H](CCC(N)=O)C(=O)N[C@@H](CCC(N)=O)C(N)=O)[C@@H](C)CC)[C@@H](C)CC)[C@@H](C)O)[C@@H](C)O)C(C)C)C(C)C
- Concentration [1]: 1 µM
- Concentration [3]: 1 µM

Compound: H-GIGKFLHSAKKFGKAFVGEIMNS-NH2
- Concentration [1]: 60 µM
- MIC [2]: 5 µM
- Concentration [3]: > 460 µM
- MIC [4]: 10 µM
- MIC [5]: 19 µM

Compound: H-KAAKKAAKAAKKAA-OH
- Concentration [1]: > 525 µM
- Concentration [3]: > 670 µM
- MIC [4]: 47 µM
- MIC [5]: > 256 µM

Compound: H-KAAKKAAKAAKKAAKAAKKAA-OH
- Concentration [1]: > 440 µM
- Concentration [3]: > 1630 µM
- MIC [4]: 8 µM
- MIC [5]: 8 µM

Compound: H-KLAKKLA-OH
- MIC [2]: > 100 µM
- MIC [4]: > 100 µM
- MIC [5]: > 100 µM

Compound: H-KLAKKLAKLAKKLA-OH
- Concentration [1]: > 272 µM
- MIC [2]: 3 µM
- Concentration [3]: > 750 µM
- MIC [4]: 6 µM
- MIC [5]: 6 µM

Compound: H-KLAKLAK-OH
- MIC [2]: > 95 µM
- MIC [4]: > 95 µM
- MIC [5]: > 95 µM

Compound: H-KLGKKLGKLGKKLG-OH
- Concentration [3]: > 780 µM
- MIC [4]: 22 µM
- MIC [5]: 22 µM

Compound: H-KLGKKLGKLGKKLGKLGKKLG-OH
- Concentration [1]: > 393 µM
- MIC [2]: 4 µM
- Concentration [3]: > 570 µM
- MIC [4]: 4 µM
- MIC [5]: 4 µM
